Measurements taken from ChEMBL document CHEMBL1153925, “Synthesis, characterization and biological activity of ring-substituted 6-benzylamino-9-tetrahydropyran-2-yl and 9-tetrahydrofuran-2-ylpurine derivatives” (Bioorg Med Chem, 2009).
The source made the active and inactive calls. The rule behind the calls is not given here.

Tested on: Nicotiana tabacum
Assay: Cytokinin activity in tobacco callus assessed as stimulation of callus growth relative to 6-benzylaminopurine
Assay type: functional, organism-based
Procedure, shortened: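 Compounds dissolved in DMSO, diluted with water to 5 × 10^-2 M stock, then diluted in medium to 10^-8 to 10^-4 M. Final DMSO ≤0.2%; solvent control 0.2% DMSO. Readout was cytokinin-dependent tobacco callus growth. Activity is expressed relative to 10^-6 M BAP (=100%) at each compound's optimal concentration. Five replicates per concentration; whole test run at least twice.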

## COc1ccc(CNc2ncnc3c2ncn3C2CCCCO2)c(OC)c1OC (centres undefined)
  Activity: inactive

## COc1ccc(CNc2ncnc3c2ncn3C2CCCCO2)cc1OC (centres undefined)
  Activity: inactive

## COc1cc(CNc2ncnc3c2ncn3C2CCCCO2)cc(OC)c1 (centres undefined)
  Activity: inactive

## COc1ccc(CNc2ncnc3c2ncn3C2CCCCO2)c(OC)c1 (centres undefined)
  Activity: inactive
